# Experimental data of several laboratories.
# Protocols differ between the studies behind these lines.
# Effect on: microbial growth
Compound,organism,technique,strain,time,MIC
CCCCCCCCN1CCN(CC(O)(Cn2cncn2)c2ccc(F)cc2F)CC1 (stereo not drawn),Nakaseomyces glabratus,broth dilution,ATCC2001,48 h,15.6 µg/mL
C[C@@H]1[C@H](O)[C@@H](C)/C=C/C=C/C=C/C=C/C=C/C=C/C=C/[C@H](O[C@@H]2O[C@H](C)[C@@H](O)[C@H](N)[C@@H]2O)C[C@@H]2O[C@](O)(C[C@@H](O)C[C@@H](O)[C@H](O)CC[C@@H](O)C[C@@H](O)CC(=O)O[C@H]1C)C[C@H](O)[C@H]2C(=O)O,Cryptococcus neoformans,,ATCC90113,,1.25 µg/mL
CC(C)Oc1c(NC(=O)c2ccc(NC(=O)c3ccc(NC(=O)[C@H](CC(N)=O)NC(=O)c4ccc(NC(=O)c5ccc(C#N)s5)cc4)cc3)c(OC(C)C)c2O)ccc(C(=O)O)c1O,Proteus vulgaris,,DSM2140,,1 µg/mL
CCCCCCCCCCCCCCS(=O)(=O)C[C@@H]1O[C@@H](O[C@@H]2[C@@H](O)[C@H](O[C@@H]3O[C@@H](CN)[C@H](O)[C@@H](O)[C@@H]3N)[C@@H](N)C[C@H]2N)[C@@H](O)[C@H](N)[C@H]1O,Listeria monocytogenes,,ATCC19115,,2 to 4 µg/mL
O=C(CCCCCC[P+](c1ccccc1)(c1ccccc1)c1ccccc1)Nc1ccc(O)c(O)c1.[Br-],Cryptococcus neoformans,broth dilution,ATCC208821,24 h,> 32 µg/mL
CCCCCCC/C=C/C(=O)N1C(=O)/C(=C(/C)O)C(=O)C1CCC(=O)O (stereo not drawn),Proteus vulgaris,,ATCC33420,,> 200 µg/mL
CN1CCN(CC(O)(Cn2cncn2)c2ccc(F)cc2F)CC1 (stereo not drawn),Nakaseomyces glabratus,broth dilution,ATCC2001,48 h,31.3 µg/mL
CC(C)Oc1c(-n2cc(-c3ccc(NC(=O)C(CC(N)=O)NC(=O)c4ccc(NC(=O)c5ccc(C#N)cc5)cc4)cc3)nn2)ccc(C(=O)Nc2ccc(C(=O)O)cc2)c1O (stereo not drawn),Proteus vulgaris,,DSM2140,,2 µg/mL
CNC(=O)c1cc(Oc2ccc(NC(=O)Nc3ccc(Cl)c(C(F)(F)F)c3)cc2)ccn1,Listeria monocytogenes,,,,3 µM
CO[C@@H](C(N)=O)[C@H](NC(=O)c1ccc(NC(=O)c2ccc(C#N)cc2)cc1)C(=O)Nc1ccc(C(=O)Nc2ccc(C(=O)Nc3ccc(C(=O)O)cc3)c(O)c2OC(C)C)cc1,Proteus vulgaris,,DSM2140,,0.125 µg/mL
NC[C@H]1O[C@H](O[C@H]2[C@H](O)[C@@H](O[C@H]3O[C@H](CO)[C@@H](O)[C@H](N)[C@H]3O)[C@H](N)C[C@@H]2N)[C@H](O)[C@@H](O)[C@@H]1O,Listeria monocytogenes,,ATCC19115,,> 128 µg/mL
CCCCCCC/C=C/C(=O)N1C(=O)/C(=C(/C)O)C(=O)C1Cc1ccc(O)cc1 (stereo not drawn),Proteus vulgaris,,ATCC33420,,> 200 µg/mL
CC(C)Oc1c(NC(=O)c2ccc(NC(=O)[C@H](CC(N)=O)NC(=O)c3ccc(NC(=O)c4ccc(C#N)cc4)cc3)cc2)ccc(C(=O)Nc2ccc(C(=O)O)cc2)c1O,Proteus vulgaris,,DSM2140,,0.25 µg/mL
C/C(O)=C1\C(=O)C(CC(C)C)N(C(=O)CCCCCc2ccccc2)C1=O (stereo not drawn),Proteus vulgaris,,ATCC33420,,> 200 µg/mL
O=C(CCCCCCCC[P+](c1ccccc1)(c1ccccc1)c1ccccc1)Nc1cc(O)c(O)c(O)c1.[Br-],Cryptococcus neoformans,broth dilution,ATCC208821,24 h,8 µg/mL
CCCCCCC/C=C/C(=O)N1C(=O)/C(=C(\O)CCCC)C(=O)C1CC(C)C (stereo not drawn),Proteus vulgaris,,ATCC33420,,> 200 µg/mL
O=C(CCCCCC[P+](c1ccccc1)(c1ccccc1)c1ccccc1)Nc1cc(O)c(O)c(O)c1.[Br-],Cryptococcus neoformans,broth dilution,ATCC208821,24 h,32 µg/mL
CCCCCCC/C=C/C(=O)N1C(=O)/C(=C(\O)c2ccc(OCOCCOC)cc2)C(=O)C1CC(C)C (stereo not drawn),Proteus vulgaris,,ATCC33420,,> 200 µg/mL
C/C(=C\c1ccc(O)cc1)C(=O)Nc1ccc(C(=O)N[C@@H](CC(N)=O)C(=O)Nc2ccc(C(=O)Nc3ccc(C(=O)Nc4ccc(C(=O)O)cc4)c(O)c3OC(C)C)cc2)cc1,Proteus vulgaris,,DSM2140,,0.125 µg/mL
CCCCCCC/C=C/C(=O)N1C(=O)/C(=C(\O)c2ccccc2)C(=O)C1CC(C)C (stereo not drawn),Proteus vulgaris,,ATCC33420,,> 200 µg/mL
OC(Cn1cncn1)(Cn1cncn1)c1ccc(F)cc1F,Cryptococcus neoformans,broth dilution,ATCC208821,24 h,8 µg/mL
